≈ marks a conversion by molar mass, not a printed value. Calls of active or inactive are those of the source. The rule behind the calls is not given here.
Assays:
[1] = target: T1, Bile acid receptor (Homo sapiens) (UniProt Q96RI1); experiment: Agonist activity at C-terminal Gal4-tagged human FXR (187 to 472 residues) expressed in HEK-293 cells co-expressing pFRluc by mammalian one hybrid assay relative to GW4064; type: cell-based; conditions: HEK293
T1 sequence (whole entry): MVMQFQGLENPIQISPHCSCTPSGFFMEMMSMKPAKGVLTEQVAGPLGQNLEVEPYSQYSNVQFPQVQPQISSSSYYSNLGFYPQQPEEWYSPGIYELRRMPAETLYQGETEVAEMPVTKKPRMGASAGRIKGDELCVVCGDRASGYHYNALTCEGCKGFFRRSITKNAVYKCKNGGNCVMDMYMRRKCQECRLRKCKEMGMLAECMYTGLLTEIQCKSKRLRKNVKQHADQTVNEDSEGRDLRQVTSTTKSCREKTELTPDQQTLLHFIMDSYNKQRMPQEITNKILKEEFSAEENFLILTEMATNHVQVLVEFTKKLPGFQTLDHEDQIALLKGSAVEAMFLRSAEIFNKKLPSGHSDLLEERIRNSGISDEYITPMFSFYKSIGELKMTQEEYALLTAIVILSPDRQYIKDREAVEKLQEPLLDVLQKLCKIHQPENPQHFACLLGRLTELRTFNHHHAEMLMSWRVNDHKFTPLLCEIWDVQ
Procedure, shortened: (§1)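 Transient transfection of HEK293 cells with Gal4 DBD–human FXR LBD (187–472) chimera under CMV promoter plus pFRluc Gal4-driven firefly luciferase reporter. Cells treated with serial compound dilutions. EC50 from at least three experiments; efficacy is extrapolated maximum signal of the dose-response, GW4064 set to 100%.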

[2] = target: T2, Bile acid receptor (Homo sapiens, UniProt Q96RI1); experiment: Agonist activity at GST-tagged FXR LBD (187 to 472 residues) (unknown origin) assessed as FXR interaction with b-CPSSHSSLTERHKILHRLLQEGSPS-COOH by FRET assay
T2 sequence (Q96RI1 whole entry): T1 sequence (whole entry)

[3] = target: T1, Bile acid receptor (Homo sapiens); experiment: Agonist activity at GST-tagged FXR LBD (187 to 472 residues) (unknown origin) assessed as FXR interaction with b-CPSSHSSLTERHKILHRLLQEGSPS-COOH by FRET assay relative to GW4064
[4] = target: T2, Bile acid receptor; experiment: Agonist activity at C-terminal Gal4-tagged human FXR (187 to 472 residues) expressed in HEK-293 cells co-expressing pFRluc by mammalian one hybrid assay; type: cell-based, HEK293; procedure, shortened: as §1
[5] = AUC in C57BL/6J mouse at 5 mg/kg, po and 1 mg/kg, iv; type: ADME, organism-based; conditions: in vivo
Procedure, shortened: (§2)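 Mice dosed 5 mg/kg orally and 1 mg/kg intravenously; bioavailability from both arms, all other parameters (AUC, Cmax, T1/2, Cl/F, Vd/F) calculated from the oral arm.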

[6] = Apparent oral clearance in C57BL/6J mouse at 5 mg/kg; type: ADME, organism-based; conditions: in vivo; procedure, shortened: as §2
[7] = Permeability of the compound assessed as compound enrichment in membrane compartment measured after 16 hrs by PAMPA assay relative to control; type: ADME
Procedure, shortened: (§3)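 PAMPA, 16 h at rt. Flux = [C_acceptor/(C_donor + C_acceptor)] × 100 × 2. Membrane enrichment = C_membrane × 2/(C_acceptor + C_donor), membrane phase extracted into a volume equal to the acceptor or donor compartment.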

[8] = Aqueous solubility of the compound; type: physicochemical; conditions: buffer
[9] = Cmax in C57BL/6J mouse at 5 mg/kg, po and 1 mg/kg, iv; type: ADME, organism-based; conditions: in vivo; procedure, shortened: as §2
[10] = Half life in C57BL/6J mouse at 5 mg/kg, po and 1 mg/kg, iv; type: ADME, organism-based; conditions: in vivo; procedure, shortened: as §2
[11] = Apparent oral volume of distribution in C57BL/6J mouse at 5 mg/kg; type: ADME, organism-based; conditions: in vivo; procedure, shortened: as §2
[12] = Oral bioavailability in C57BL/6J mouse at 5 mg/kg; type: ADME, organism-based; conditions: in vivo; procedure, shortened: as §2
[13] = Permeability of the compound assessed as compound influx measured after 16 hrs by PAMPA assay; type: ADME; procedure, shortened: as §3
[14] = test system: Mus musculus; experiment: Reduction in total cholesterol level in high fat diet enriched with cholesterol fed C57BL/6J mouse plasma at 10 mg/kg, po through gavage for 10 days measured after 4 hrs of final dosage relative to vehicle treated-control; type: functional, organism-based
Procedure, shortened: (§4)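 C57BL/6J mice pre-fed and kept on high fat diet (60% kcal fat) with 1% (w/w) cholesterol; 10 mg/kg by oral gavage for 10 days. Plasma total cholesterol and triglycerides taken at sacrifice 4 h after final dose, expressed as % change versus vehicle group.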

[15] = test system: Mus musculus; experiment: Reduction in total triglyceride level in high fat diet enriched with cholesterol fed C57BL/6J mouse plasma at 10 mg/kg, po through gavage for 10 days measured after 4 hrs of final dosage relative to vehicle treated-control; type: functional, organism-based; procedure, shortened: as §4

SMILES	Efficacy [1]	EC50 [2]	Efficacy [3]	EC50 [4]	AUC [5]	CL/F [6]	fold change (FC) [7]	solubility [8]	Cmax [9]	half-life [10]	Vd/F [11]	bioavailability [12]	permeability [13]	Activity [14]	Activity [15]
O=C(O)c1ccc([C@H]2C[C@@H]2c2ccc(OCc3c(-c4c(Cl)cccc4Cl)noc3C3CC3)cc2Cl)cc1 [PX-102]	71%	1090 nM	100%	186 nM	–	–	–	–	–	–	–	–	–	–	–
O=C(O)c1cccc(C2CC2c2ccc(OCc3c(-c4c(Cl)cccc4Cl)noc3C3CC3)cc2Cl)c1 (racemic)	87%	32 nM	102%	34 nM	800 ng·h/mL	55 mL/min/kg	33	20 µM (≈ 11.1 µg/mL)	1060 ng/mL	60 min	4.7 L/kg	53%	17%	–	–
Cn1nc(C(=O)O)c2ccc([C@H]3C[C@](O)(c4ccc(OCc5c(-c6c(Cl)cccc6Cl)noc5C5CC5)cc4Cl)C3)cc21	82%	19 nM	99%	50 nM	–	–	–	–	–	–	–	–	–	–	–
O=C(O)c1ccc([C@@H]2C[C@H]2c2ccc(OCc3c(-c4c(Cl)cccc4Cl)noc3C3CC3)cc2Cl)cc1	89%	80 nM	99%	47 nM	–	–	–	–	–	–	–	–	–	–	–
CO[C@]1(c2ccc(OCc3c(-c4c(Cl)cccc4Cl)noc3C3CC3)cc2Cl)C[C@H](c2cccc(C(=O)O)c2)C1	75%	79 nM	93%	102 nM	–	–	–	–	–	–	–	–	–	–	–
O=C(O)CNC(=O)c1ccc(C2CC2c2ccc(OCc3c(-c4c(Cl)cccc4Cl)noc3C3CC3)cc2Cl)cc1 (racemic)	58%	150 nM	100%	209 nM	–	–	–	–	–	–	–	–	–	–	–
Clc1cc(OCc2c(-c3c(Cl)cccc3Cl)noc2C2CC2)ccc1C1CC1c1ccc(-c2nnn[nH]2)nc1 (stereo not given)	79%	131 nM	101%	111 nM	–	–	–	–	–	–	–	–	–	–	–
O=C(NCCS(=O)(=O)O)c1ccc(C2CC2c2ccc(OCc3c(-c4c(Cl)cccc4Cl)noc3C3CC3)cc2Cl)cc1 (racemic)	34%	76 nM	98%	1370 nM	–	–	–	–	–	–	–	–	–	–	–
O=C(O)c1cccc([C@H]2C[C@@H]2c2ccc(OCc3c(-c4c(Cl)cccc4Cl)noc3C3CC3)cc2Cl)c1	88%	219 nM	101%	90 nM	–	–	–	–	–	–	–	–	–	–	–
Cn1nc(C(=O)O)c2ccc(C3CC3c3ccc(OCc4c(-c5c(Cl)cccc5Cl)noc4C4CC4)cc3Cl)cc21 (racemic)	84%	13 nM	104%	14 nM	–	–	–	–	–	–	–	–	–	–	–
CCO[C@]1(c2ccc(OCc3c(-c4c(Cl)cccc4Cl)noc3C3CC3)cc2Cl)C[C@H](c2cccc(C(=O)O)c2)C1	89%	277 nM	94%	220 nM	–	–	–	–	–	–	–	–	–	–	–
O=C(O)c1cccc([C@H]2C[C@H](c3ccc(OCc4c(-c5c(Cl)cccc5Cl)noc4C4CC4)cc3Cl)C2)c1	89%	24 nM	100%	15 nM	–	–	319	–	–	–	–	–	0%	–	–
O=C(O)c1cccc([C@H]2C[C@@H](c3ccc(OCc4c(-c5c(Cl)cccc5Cl)noc4C4CC4)cc3Cl)C2)c1	88%	77 nM	99%	92 nM	–	–	–	–	–	–	–	–	–	–	–
CC(C)n1nc(C(=O)O)cc1[C@@H]1C[C@H]1c1ccc(OCc2c(-c3c(Cl)cccc3Cl)noc2C2CC2)cc1Cl	79%	4 nM	101%	4 nM	–	–	–	–	–	–	–	–	–	–	–
O=C(O)c1cccc([C@H]2C[C@](O)(c3ccc(OCc4c(-c5c(Cl)cccc5Cl)noc4C4CC4)cc3Cl)C2)c1	79%	29 nM	100%	25 nM	8600 ng·h/mL	4.7 mL/min/kg	27	–	9800 ng/mL	36 min	0.3 L/kg	49%	24%	Active	Active
O=C(O)c1cncc(C2CC2c2ccc(OCc3c(-c4c(Cl)cccc4Cl)noc3C3CC3)cc2Cl)c1 (stereo not given)	73%	10 nM	103%	14 nM	–	–	–	165 µM (≈ 91.7 µg/mL)	–	–	–	–	–	–	–
CC(C)n1nc(C(=O)O)cc1C1CC1c1ccc(OCc2c(-c3c(Cl)cccc3Cl)noc2C2CC2)cc1Cl (racemic)	81%	7 nM	102%	6 nM	110 ng·h/mL	83 mL/min/kg	22	158 µM (≈ 92.7 µg/mL)	160 ng/mL	48 min	5.5 L/kg	11%	29%	Active	Active
CS(=O)(=O)NC(=O)c1ccc(C2CC2c2ccc(OCc3c(-c4c(Cl)cccc4Cl)noc3C3CC3)cc2Cl)cc1 (racemic)	88%	90 nM	100%	44 nM	–	–	–	–	–	–	–	–	–	–	–
O=C(O)c1ccc(C2CC2c2ccc(OCc3c(-c4c(Cl)cccc4Cl)noc3C3CC3)cc2Cl)cn1 (stereo not given)	68%	66 nM	101%	57 nM	–	–	–	–	–	–	–	–	–	–	–
O=C(O)c1cccc(N2CC(O)(c3ccc(OCc4c(-c5c(Cl)cccc5Cl)noc4C4CC4)cc3Cl)C2)c1	94%	54 nM	97%	–	–	–	40	–	–	–	–	–	27%	–	–
CS(=O)(=O)NC(=O)c1ccc([C@@H]2C[C@H]2c2ccc(OCc3c(-c4c(Cl)cccc4Cl)noc3C3CC3)cc2Cl)cc1	81%	48 nM	94%	44 nM	–	–	–	–	–	–	–	–	–	–	–
O=C(O)c1cccc([C@H]2C[C@](OCCO)(c3ccc(OCc4c(-c5c(Cl)cccc5Cl)noc4C4CC4)cc3Cl)C2)c1	68%	373 nM	97%	377 nM	–	–	–	–	–	–	–	–	–	–	–
O=C(O)c1cccc([C@@H]2C[C@H]2c2ccc(OCc3c(-c4c(Cl)cccc4Cl)noc3C3CC3)cc2Cl)c1	98%	18 nM	100%	29 nM	–	–	–	–	–	–	–	–	–	inactive	inactive
O=C(O)c1ccc([C@H]2C[C@](O)(c3ccc(OCc4c(-c5c(Cl)cccc5Cl)noc4C4CC4)cc3Cl)C2)cc1	71%	24 nM	105%	63 nM	180 ng·h/mL	190 mL/min/kg	9	192 µM (≈ 112 µg/mL)	96 ng/mL	66 min	3.9 L/kg	41%	21%	–	–
O=C(O)c1ccc(C2CC2c2ccc(OCc3c(-c4c(Cl)cccc4Cl)noc3C3CC3)cc2Cl)cc1 (racemic)	85%	131 nM	100%	76 nM	430 ng·h/mL	85 mL/min/kg	30	–	280 ng/mL	30 min	3.6 L/kg	44%	14%	Active	Active

Source: ChEMBL document CHEMBL3822410, “Novel substituted isoxazole FXR agonists with cyclopropyl, hydroxycyclobutyl and hydroxyazetidinyl linkers: Understanding and improving key determinants of pharmacological properties” (Bioorg Med Chem Lett, 2016)
